Values after ≈ are worked out from the molar mass of the structure shown. Active and inactive are the calls of the source. Bounds are passed on as bounds.

This is an account of results in ChEMBL document CHEMBL2331253, “Atropisomeric dihydroanthracenones as inhibitors of multiresistant Staphylococcus aureus” (J Med Chem, 2013).

In series [1] the test system is Escherichia coli. The series can be described thus: Antibacterial activity against Escherichia coli ATCC 25922 assessed as growth inhibition by CLSI broth microdilution method. The class given is functional.
For series [2], the system named is Bacillus subtilis. The series can be described thus: Induction of bmrC promoter in Bacillus subtilis IS34 promoter at 64 ug/mL after 3 hrs by luciferase reporter gene assay. The class given is functional, organism-based. The essentials:
(§1)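 Promoter–firefly luciferase fusions were built in B. subtilis IS34. Luminescence was read in a plate reader and expressed as percent of the untreated control. One representative experiment.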
(In general: A reporter such as luciferase makes a cellular process visible.)

The next series relates to Streptococcus pyogenes. In words: Antibacterial activity against doxycycline-intermediate Streptococcus pyogenes 014327 assessed as growth inhibition by CLSI broth microdilution method. The class given is functional.
In series [3] the test system is Staphylococcus aureus. In words: Antibacterial activity against ceftazidime, clarithromycin, ciprofloxacin, clindamycin, doxycycline, erythromycin, methicillin, moxifloxacin, kanamycin, telithromycin, rifampicin, methicillin-resistant, vancomycin-intermediate Staphylococcus aureus subsp. aureus Mu50 assessed as growth inhibition by CLSI broth microdilution method. The class given is functional. The procedure, abridged: (§2)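 MICs determined by CLSI broth microdilution in Mueller–Hinton broth. Inoculum was prepared by direct colony suspension, at 5 × 10^5 CFU/mL.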

The subject of a further series is Enterococcus faecalis. The series can be described thus: Antibacterial activity against clarithromycin, erythromycin, moxifloxacin, telithromycin, vancomycin-resistant Enterococcus faecalis UW 2689 assessed as growth inhibition by CLSI broth microdilution method. The class given is functional. The essentials: as §2
A general note: Dilution methods test growth across graded concentrations, often in twofold steps.

The test system of a further series is Klebsiella pneumoniae. In words: Antibacterial activity against doxycycline, kanamycin-resistant Klebsiella pneumoniae ATCC 27799 assessed as growth inhibition by CLSI broth microdilution method. The class given is functional. The procedure, abridged:
as §2

Another series concerns THP-1. In words: Cytotoxicity against human THP1 cells assessed as growth inhibition up to 32 ug/mL after 48 hrs by Alamar blue assay. The class given is cell-based. To be noted: thp-1, 48 h. The essentials:
(§3)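 THP-1 cells were kept in RPMI-1640 with 10% FCS. BALB/3T3 cells were kept in DMEM with 10% FCS. Cells were plated at 10^4 per well without antibiotics and exposed to 0.016−32 μg/mL (final, 0.32% DMSO) for 48 h at 37 °C, 5% CO2. AlamarBlue was added for 24 h more. Fluorescence (ex 560/em 600 nm) was expressed relative to untreated cells.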

Series [4] concerns Staphylococcus aureus. In words: Antibacterial activity against amoxicillin, chloramphenicol, ciprofloxacin, clindamycin, erythromycin, fosmidomycin, gentamycin, kanamycin, nitrofurantoin, telithromycin, methicillin-resistant Staphylococcus aureus 25697 assessed as growth inhibition by CLSI broth microdilution method. The class given is functional. The essentials: as §2
Series [5] concerns Bacillus subtilis. In words: Induction of recA promoter in Bacillus subtilis YB3001 using 4-methylumbelliferyl beta D-galactopyranoside as substrate incubated for 3 hrs prior to substrate addition measured after 1 hr by beta galactosidase reporter gene assay relative to control. The class given is functional. The procedure, abridged:
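recA–β-galactosidase reporter in B. subtilis YB3001. Twofold compound dilutions in lysogeny broth were inoculated with mid-exponential cells and incubated 3 h at 37 °C, then frozen at −20 °C overnight. Cells were lysed with lysozyme (30 min, 37 °C) and Triton X-100. MUG was added and incubated 1 h at 25 °C. Fluorescence read at ex 360/em 450 nm.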

The next series concerns Streptococcus agalactiae. The series can be described thus: Antibacterial activity against doxycycline-intermediate Streptococcus agalactiae 013761 assessed as growth inhibition by CLSI broth microdilution method. The class given is functional.
Series [6] deals with Bacillus subtilis. In words: Antibacterial activity against Bacillus subtilis subsp. subtilis str. 168 trpC2 assessed as growth inhibition by CLSI broth microdilution method. The class given is functional.
The test system of series [7] is Staphylococcus aureus. The series can be described thus: Antibacterial activity against Staphylococcus aureus ATCC 29213 assessed as concentration required for partial growth inhibition by CLSI broth microdilution method. The class given is functional.
Another series deals with Pseudomonas aeruginosa. In words: Antibacterial activity against ceftazidime, ciprofloxacin, cefepime, gentamycin, imipenem, meropenem, piperacillin/tazobactam-resistant Pseudomonas aeruginosa 63230 assessed as growth inhibition by CLSI broth microdilution method. The class given is functional. The essentials:
as §2

The subject of another series is Streptococcus pneumoniae. The series can be described thus: Antibacterial activity against Streptococcus pneumoniae ATCC 49619 assessed as growth inhibition by CLSI broth microdilution method. The class given is functional.
The subject of series [8] is Staphylococcus aureus. The series can be described thus: Antibacterial activity against Staphylococcus aureus ATCC 29213 assessed as growth inhibition by CLSI broth microdilution method. The class given is functional. The procedure, abridged:
as §2

Another series has as its system BALB/3T3. The series can be described thus: Cytotoxicity against mouse BALB/3T3 cells assessed as growth inhibition up to 32 ug/mL after 48 hrs by Alamar blue assay. To be noted: balb/3t3, 48 h. The class given is cell-based. The procedure, abridged:
as §3
On the technique in general: Resazurin is reduced to fluorescent resorufin, in cell work by metabolically active cells.

Another series relates to Enterococcus faecium. In words: Antibacterial activity against clarithromycin, erythromycin, telithromycin, vancomycin-resistant Enterococcus faecium 6011 assessed as growth inhibition by CLSI broth microdilution method. The class given is functional. The essentials:
as §2

Series [9] has as its system Bacillus subtilis. The series can be described thus: Induction of helD promoter in Bacillus subtilis IS34 at 64 ug/mL after 3 hrs by luciferase reporter gene assay. The class given is functional, organism-based. The essentials:
as §1

Series [10] concerns Bacillus subtilis. In words: Induction of liaI promoter in Bacillus subtilis IS34 promoter at 64 ug/mL after 3 hrs by luciferase reporter gene assay. The class given is functional, organism-based. The essentials:
as §1

For series [11], the system named is Bacillus subtilis. In words: Induction of yorB promoter in Bacillus subtilis IS34 after 3 hrs at 0.01 to 100 ug/ml by luciferase reporter gene assay. The class given is functional. The procedure, abridged: as §1
The test system of series [12] is Escherichia coli. In words: Antibacterial activity against ciprofloxacin-resistant Escherichia coli WT-3-1 MB2 assessed as growth inhibition by CLSI broth microdilution method. The class given is functional. The procedure, abridged: as §2

For the compound `Cc1cc(O)c2c(c1)C(=O)c1c(c(O)cc(O)c1-c1c(O)cc(O)c3c1C(=O)c1cc(C)cc(O)c1C3=O)C2=O` [SKYRIN], the MIC (usually the smallest concentration in the dilution series that meets the test's criterion for growth inhibition) with Escherichia coli [1] was greater than 64 µg/mL; in the series on Streptococcus pyogenes, greater than 64 µg/mL; with Staphylococcus aureus [3] it was 2 µg/mL (≈ 3.71 µM); with Enterococcus faecalis, 16 µg/mL (≈ 29.7 µM); in the series on Klebsiella pneumoniae it was greater than 64 µg/mL; in the series with Staphylococcus aureus [4], 4 µg/mL (≈ 7.43 µM). The MIC in the series on Streptococcus agalactiae was greater than 64 µg/mL; in the series with Bacillus subtilis [6] it was 4 µg/mL (≈ 7.43 µM); in the series on Staphylococcus aureus [7], 2 µg/mL (≈ 3.71 µM); in the series on Pseudomonas aeruginosa it was greater than 64 µg/mL; with Streptococcus pneumoniae, 4 µg/mL (≈ 7.43 µM); in the series on Staphylococcus aureus [8] it was 4 µg/mL (≈ 7.43 µM). In addition, the MIC is 32 µg/mL (≈ 59.4 µM) with Enterococcus faecium and greater than 64 µg/mL with Escherichia coli [12]. Also, the outcome with Bacillus subtilis [2], with Bacillus subtilis [5], in the series with Bacillus subtilis [9], in the series on Bacillus subtilis [10] and with Bacillus subtilis [11] was inactive. The “growth inhibition (GI)” value with THP-1 and with BALB/3T3 was “Non-toxic” in each case.
